Experimental data published in ChEMBL document CHEMBL1641579, “Synthesis and biological evaluation of 7-substituted-1-(3-bromophenylamino)isoquinoline-4-carbonitriles as inhibitors of myosin light chain kinase and epidermal growth factor receptor” (Bioorg Med Chem, 2011).
Values belong to the compound of their own block, whether it stands above or below them. The source made the active and inactive calls. The calls are words filed in the database; no cut-off is given here.

Assays:
[1] = target: T1, Myosin light chain kinase, smooth muscle (Homo sapiens, UniProt Q15746); assay: Inhibition of MLCK up to 40 uM by HTRF assay
T1 sequence (Q15746 whole entry): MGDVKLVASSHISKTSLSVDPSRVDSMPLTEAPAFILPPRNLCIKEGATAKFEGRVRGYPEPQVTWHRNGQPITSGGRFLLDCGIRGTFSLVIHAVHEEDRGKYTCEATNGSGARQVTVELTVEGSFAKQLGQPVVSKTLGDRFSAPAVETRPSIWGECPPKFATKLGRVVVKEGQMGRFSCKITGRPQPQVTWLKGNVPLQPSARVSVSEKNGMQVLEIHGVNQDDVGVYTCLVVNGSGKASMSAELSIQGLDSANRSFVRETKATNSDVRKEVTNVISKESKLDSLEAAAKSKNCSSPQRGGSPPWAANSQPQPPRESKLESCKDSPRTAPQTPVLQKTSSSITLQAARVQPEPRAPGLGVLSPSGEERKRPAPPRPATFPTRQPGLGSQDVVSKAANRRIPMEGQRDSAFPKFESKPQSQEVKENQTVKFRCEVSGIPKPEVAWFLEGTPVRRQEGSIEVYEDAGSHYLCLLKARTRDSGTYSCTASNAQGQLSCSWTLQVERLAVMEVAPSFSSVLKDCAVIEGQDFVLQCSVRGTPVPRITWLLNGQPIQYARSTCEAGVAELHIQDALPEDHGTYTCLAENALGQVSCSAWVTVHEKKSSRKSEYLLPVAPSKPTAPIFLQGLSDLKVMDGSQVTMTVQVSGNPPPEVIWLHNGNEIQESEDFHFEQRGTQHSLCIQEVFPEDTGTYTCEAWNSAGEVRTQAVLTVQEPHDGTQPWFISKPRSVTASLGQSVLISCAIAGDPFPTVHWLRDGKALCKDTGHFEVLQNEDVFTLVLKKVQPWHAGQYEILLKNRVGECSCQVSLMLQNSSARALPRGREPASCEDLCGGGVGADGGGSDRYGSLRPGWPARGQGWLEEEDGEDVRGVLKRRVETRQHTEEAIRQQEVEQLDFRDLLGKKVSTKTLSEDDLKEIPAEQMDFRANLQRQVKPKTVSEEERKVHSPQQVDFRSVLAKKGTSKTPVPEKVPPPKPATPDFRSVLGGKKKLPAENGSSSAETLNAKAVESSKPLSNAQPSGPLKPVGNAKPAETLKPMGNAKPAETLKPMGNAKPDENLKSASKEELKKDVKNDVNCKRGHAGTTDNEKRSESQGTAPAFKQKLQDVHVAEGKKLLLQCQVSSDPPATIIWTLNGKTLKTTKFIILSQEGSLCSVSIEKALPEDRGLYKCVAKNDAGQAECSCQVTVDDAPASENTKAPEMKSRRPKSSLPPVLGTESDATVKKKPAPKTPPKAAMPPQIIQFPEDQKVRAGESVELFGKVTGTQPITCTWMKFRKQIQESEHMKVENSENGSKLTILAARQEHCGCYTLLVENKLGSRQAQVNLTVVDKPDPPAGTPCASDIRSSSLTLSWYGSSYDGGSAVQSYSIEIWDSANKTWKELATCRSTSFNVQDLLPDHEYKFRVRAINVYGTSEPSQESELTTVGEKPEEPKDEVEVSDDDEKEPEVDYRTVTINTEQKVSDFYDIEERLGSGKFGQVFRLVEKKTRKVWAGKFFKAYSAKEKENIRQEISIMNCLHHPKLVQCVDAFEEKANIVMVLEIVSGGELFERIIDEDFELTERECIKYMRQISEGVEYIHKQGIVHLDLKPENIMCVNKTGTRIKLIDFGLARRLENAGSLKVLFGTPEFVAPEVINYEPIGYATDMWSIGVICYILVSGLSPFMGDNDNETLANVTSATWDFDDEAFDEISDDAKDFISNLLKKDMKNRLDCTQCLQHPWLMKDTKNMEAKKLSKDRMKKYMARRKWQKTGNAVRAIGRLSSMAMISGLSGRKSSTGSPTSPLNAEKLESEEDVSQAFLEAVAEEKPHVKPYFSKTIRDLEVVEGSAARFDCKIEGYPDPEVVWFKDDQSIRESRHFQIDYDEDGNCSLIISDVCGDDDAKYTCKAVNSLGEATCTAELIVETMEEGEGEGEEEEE
Method in brief: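 HTRF activity assay with peptide substrate STK1 at 375 nM and ATP at its Km (18 µM), in the presence of Ca2+/calmodulin. Kinase and inhibitor preincubated 30 min, then ATP plus substrate added. Detection by Eu-cryptate anti-phospho-STK1 antibody and streptavidin-XL665, with the 665/620 nm FRET ratio read. Eight inhibitor concentrations, Hill 4-parameter fit. At least two independent runs, each in duplicate. NI means no inhibition up to 40 µM.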

[2] = target: T2, Epidermal growth factor receptor (Homo sapiens, UniProt P00533); assay: Inhibition of EGFR by HTRF assay
T2 sequence (P00533 whole entry): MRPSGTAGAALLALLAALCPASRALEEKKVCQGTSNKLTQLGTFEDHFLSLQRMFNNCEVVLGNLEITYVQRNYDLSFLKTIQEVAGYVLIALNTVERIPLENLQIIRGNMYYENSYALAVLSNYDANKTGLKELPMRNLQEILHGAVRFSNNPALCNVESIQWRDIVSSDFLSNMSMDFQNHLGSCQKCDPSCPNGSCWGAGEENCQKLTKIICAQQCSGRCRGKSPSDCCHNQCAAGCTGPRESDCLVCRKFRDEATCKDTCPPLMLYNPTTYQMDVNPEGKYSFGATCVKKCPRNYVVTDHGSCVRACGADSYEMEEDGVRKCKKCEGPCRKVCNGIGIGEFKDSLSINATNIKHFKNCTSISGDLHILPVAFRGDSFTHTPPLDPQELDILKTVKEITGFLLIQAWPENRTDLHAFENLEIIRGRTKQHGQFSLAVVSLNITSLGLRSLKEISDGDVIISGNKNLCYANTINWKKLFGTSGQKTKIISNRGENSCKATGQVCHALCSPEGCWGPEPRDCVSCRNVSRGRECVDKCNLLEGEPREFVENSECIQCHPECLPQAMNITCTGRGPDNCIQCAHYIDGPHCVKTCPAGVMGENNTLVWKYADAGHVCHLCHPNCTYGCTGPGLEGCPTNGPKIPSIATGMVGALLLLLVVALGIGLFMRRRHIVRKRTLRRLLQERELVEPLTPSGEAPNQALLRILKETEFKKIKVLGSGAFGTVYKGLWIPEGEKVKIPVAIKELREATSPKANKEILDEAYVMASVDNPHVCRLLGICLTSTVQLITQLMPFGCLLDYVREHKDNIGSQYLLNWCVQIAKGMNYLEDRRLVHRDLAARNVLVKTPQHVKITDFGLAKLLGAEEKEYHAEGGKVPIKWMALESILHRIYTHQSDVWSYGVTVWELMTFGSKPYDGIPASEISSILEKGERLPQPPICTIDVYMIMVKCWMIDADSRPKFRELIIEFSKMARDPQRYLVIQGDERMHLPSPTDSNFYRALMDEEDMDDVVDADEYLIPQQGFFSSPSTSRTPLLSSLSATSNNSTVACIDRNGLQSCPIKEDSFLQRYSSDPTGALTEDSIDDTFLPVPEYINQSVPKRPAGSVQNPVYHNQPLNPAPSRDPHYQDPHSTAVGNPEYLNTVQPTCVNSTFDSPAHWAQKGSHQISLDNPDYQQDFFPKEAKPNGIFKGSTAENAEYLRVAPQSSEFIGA

[3] = target: T1, Myosin light chain kinase, smooth muscle; assay: Inhibition of MLCK by HTRF assay
[4] = target: T2, Epidermal growth factor receptor; assay: Inhibition of EGFR up to 40 uM by HTRF assay

Structure (SMILES): O=S(=O)(c1cccc2c(I)cccc12)N1CCCNCC1
- Ki [3]: 0.3 µM

Structure (SMILES): COC[C@H]1OC(=O)c2coc3c2[C@@]1(C)C1=C(C3=O)[C@@H]2CCC(=O)[C@@]2(C)C[C@H]1OC(C)=O [WORTMANNIN]
- IC50 [3]: 0.17 µM

Structure (SMILES): O=S(=O)(c1cccc2cnccc12)N1CCCNCC1 [FASUDIL]
- IC50 [3]: 21.6 µM
- Ki [3]: 36 µM

Structure (SMILES): NCCCCCCNS(=O)(=O)c1cccc2c(Cl)cccc12
- Ki [3]: 110 µM

Continued, values first:

- inhibition [1]: inactive
- IC50 [2]: 2.2 µM
Structure (SMILES): N#Cc1cnc(Nc2cccc(Br)c2)c2cc(NC(=O)[C@@H]3CCC(=O)N3)ccc12

- inhibition [1]: inactive
- IC50 [2]: 12.8 µM
Structure (SMILES): CCOC(=O)Nc1ccc2c(C#N)cnc(Nc3cccc(Br)c3)c2c1

- inhibition [1]: inactive
- inhibition [4]: inactive
Structure (SMILES): N#Cc1cnc(Nc2cccc(Br)c2)c2cc(NC(=O)c3cc4ccccc4[nH]3)ccc12

- inhibition [1]: inactive
- IC50 [2]: 45.2 µM
Structure (SMILES): N#Cc1cnc(Nc2cccc(Br)c2)c2cc(NC(=O)c3ccoc3)ccc12

- inhibition [1]: inactive
- IC50 [2]: 55.6 µM
Structure (SMILES): N#Cc1cnc(Nc2cccc(Br)c2)c2cc(NC(=O)c3ccco3)ccc12

- inhibition [1]: inactive
- IC50 [2]: 20.8 µM
Structure (SMILES): CCC(=O)Nc1ccc2c(C#N)cnc(Nc3cccc(Br)c3)c2c1

- inhibition [1]: inactive
- IC50 [2]: 6.9 µM
Structure (SMILES): N#Cc1cnc(Nc2cccc(Br)c2)c2cc(NC(=O)CCN3CCOCC3)ccc12
